Results taken from ChEMBL document CHEMBL4513216, “Probing the Open Global Health Chemical Diversity Library for Multistage-Active Starting Points for Next-Generation Antimalarials” (ACS Infect Dis, 2020).

Assay: Toxicity liver stage against HepG2, at 10uM
Format: cell-based
Design: test concentration 10 uM, cell line HepG2-A16-CD81EGFP
Settings: human, HepG2-A16-CD81EGFP cells; read-out: INHIBITION
Summary of the method: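 Uninfected HepG2-A16-CD81EGFP cells, 3 × 10^3 per well, 1536-well, plated on prespotted compound at 10 μM final, parasite-free screening media added to match infected plates; puromycin 10 μM positive, DMSO 0.5% negative; run in parallel with 48 h PbLuc assay at 37 °C, 5% CO2; viability by CellTiter-Glo luminescence, normalized to controls.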

SMILES	cytotoxicity at 10 µM [%]
COc1ccc(C(=O)c2cnc(C(C)C)n2C)cc1	15.5
CCOCCCNC(=O)C(NC(=O)Cc1cccs1)c1ccccc1 (stereo not drawn)	12.3
COCCN1C[C@H]2CN(C(=O)c3ccno3)CCN2C1=O	1.29
COC(=O)c1ccc(-c2ccc(/C=C3\C(=O)NC(=N)N3C)o2)cc1	-66.3
COc1cnc(CSc2nnc(C)s2)cc1OCC(N)=O	8.52
O=C1CC2(CCN(C(=O)c3ccccn3)CC2)Oc2c(Br)cc(Br)cc21	11.5
CC(C)CN1CC(O)CN(S(=O)(=O)c2ccc(F)cc2)CC1=O (stereo not drawn)	2.99
COc1ccccc1C(=O)N1CC(=O)N(CC2CC2)CC(O)C1 (stereo not drawn)	5.99
COC(=O)c1ccc(C2CC(=O)Nc3c2cnn3C)cc1 (stereo not drawn)	-2.56
O=C(Cn1cnc2ccsc2c1=O)NCCCc1nnc2ccccn12	1.43
O=C(CCn1ccc(=O)[nH]c1=O)N1CCC(Oc2ccccn2)CC1	-1.47
Cn1cnc(S(=O)(=O)NCC2(O)CCOc3ccccc32)c1 (stereo not drawn)	12
CS(=O)(=O)N1CCCC12CCCN(C(=O)c1cc(F)cc(F)c1)C2 (stereo not drawn)	-140
Cc1ccc(NC(=O)CC2Cn3ncnc3NC2=O)cc1C (stereo not drawn)	10.5
CCOCCCNC(=O)CN(c1cc(C)cc(C)c1)S(C)(=O)=O	4.48
Cn1ncc2c1NC(=O)CC2c1ccc(Cl)cc1Cl (stereo not drawn)	59.9
O=C1CO[C@@H]2CN(S(=O)(=O)c3ccccc3)C[C@H]2N1CC1CC1	-3.1
CCC(C)NC(=O)c1ccn(COc2ccccc2Cl)n1 (stereo not drawn)	5.75
CC[C@@H](Cn1ncc2ccccc2c1=O)NC(=O)c1ccco1	8.44
CN(C(=O)c1ccccc1F)[C@@H]1CC[C@@H](O)[C@@H]1O	-6.11
CN(C)c1cc(C2CCCN(C(=O)c3ccc(=O)[nH]n3)C2)ccn1 (stereo not drawn)	-9.04
Cn1ncc(Cl)c1C(=O)N1CCc2nc3sccc3c(=O)n2CC1	-26.7

SMILES	cytotoxicity at 10 µM [%]
CN(C(=O)c1ccnn1C)[C@@H]1CCC[C@@H](Oc2ccccc2)[C@@H]1O	-35.9
Cc1ccccc1CN(C)C(=O)c1cc(C2CCCN2C)ccn1 (stereo not drawn)	-4.76
Cc1noc2nc(C3CCCN(Cc4ccncc4)C3)cc(C(F)F)c12 (stereo not drawn)	-16.7
CNC(=O)C1(c2cnccn2)CCCN1C(=O)c1c(F)cccc1F (stereo not drawn)	-24.1
Cc1csc(C(Cc2ccsc2)NC(=O)Cn2cccnc2=O)n1 (stereo not drawn)	-22.2
O=c1c2ccccc2nc2n1C(CSc1ccc(Cl)cc1Cl)CN2 (stereo not drawn)	6.01
c1ccc(-c2nc(CCNCc3ccccn3)co2)cc1	-1.89
CCN(C)S(=O)(=O)c1c(F)cc(NC(C)=O)cc1F	-40.7
CC(C)c1noc(CCC(=O)Nc2cc(F)ccc2F)n1	-15.4
Cc1cc(CN(C)C(=O)NC(C)Cc2ccco2)no1 (stereo not drawn)	6.62
Cc1cn2c(n1)CCC(NS(=O)(=O)c1ccc(C)s1)C2 (stereo not drawn)	12.9
CCC(C)(CC(=O)OC)NC(=O)c1ccc(C(C)=O)cc1 (stereo not drawn)	-4.89
Clc1cccc(N2CCC(NCc3ncc[nH]3)C2)c1 (stereo not drawn)	7.41
Cc1n[nH]cc1CNC(=O)[C@H]1CCCCN1C(=O)OC(C)(C)C	-0.311
CC(C)(C)c1cnc(CNCC2CCCN2c2cccnn2)o1 (stereo not drawn)	-2.2
CCc1nccn1C1CCCN(C(=O)c2ccnc(C)n2)C1 (stereo not drawn)	-1.12
Cc1sc2nc(C(F)(F)F)nc(N3CCC(NS(C)(=O)=O)CC3)c2c1C	-17
CC(=O)N1CCN(c2nc(C(F)(F)F)nc3sc(C)c(C)c23)CC1	-4.33
Cn1cc(S(=O)(=O)N2CCCC2Cn2ccnc2)cn1 (stereo not drawn)	6.58
CC(C)c1noc(CS(=O)(=O)Cc2nc(C(C)C)no2)n1	-7.85
CCN(Cc1cccc(NC(=O)COC)c1)C(C)=O	-125
Cn1cc(C(=O)N(Cc2ccco2)Cc2cccs2)ccc1=O	-0.0261

SMILES	cytotoxicity at 10 µM [%]
O=C(NC1CCN(c2ccccc2Br)C1)c1c[nH]nn1 (stereo not drawn)	-17.9
CC(C)N(Cc1ccccn1)C(=O)CCC(=O)c1ccccc1	3.33
Cc1cc(C)n(C2CN(CC(O)Cn3cccn3)C2)n1 (stereo not drawn)	-5.09
NS(=O)(=O)c1cnn(-c2ccc(NC(=O)CC3CCCC3)cn2)c1	6.74
CN1CCN(S(=O)(=O)c2ccc(Cl)c(Cl)c2)c2cnccc21	5.57
CCN1CCc2c(cccc2NC(=O)CN(C)C2CCSC2)C1 (stereo not drawn)	-47
CN(C)c1nccc(N(C)C2CCOCC2)n1	3.13
COc1cccc(C(=O)NC(C)CCN2CCOCC2)c1F (stereo not drawn)	-45.2
Cc1nc([C@@H]2C[C@@H]3CCN(C(=O)Cc4cccc(F)c4)C[C@H]3O2)no1	4.17
Cc1nc([C@@H]2C[C@@H]3CCN(C(=O)Cc4ccsc4)C[C@H]3O2)no1	1.85
N[C@H]1CN(C(=O)CCc2cc(Cl)no2)C[C@@H]1c1ccccc1	-7.03
CSCCC(=O)N1CCCN(c2ccccc2C)CC1	-9.31
COCCN(Cc1sccc1C)C(=O)COc1ccccc1O	-145
Cc1ccc2oc(=O)n(CCC(=O)N3CCC4(CN(C)C(=O)O4)C3)c2c1 (stereo not drawn)	1.66
Cc1nc(CN(C)C(=O)c2cccc(CC3CCNCC3)c2)no1	-5.56
COc1ccc(N2CCN(C(=O)C3CN(C)C(=O)N3)CC2(C)C)cc1 (stereo not drawn)	0.254
COCCC(=O)NCc1cccnc1-n1cnc2ccccc21	-8.42
O=C(C1CCCO1)N1CCC(Cn2cc(C3CCCC3)nn2)CC1 (stereo not drawn)	5.61
CCc1noc(CN(C)C(=O)c2ccccc2-c2ncn[nH]2)n1	16.7
Cc1ccnc(Cn2cc(-c3cccc(C(C)N(C)C)c3)nn2)c1 (stereo not drawn)	1.74
CC(C)N1CCC(C(=O)N2CCCN(c3ccccc3)CC2)CC1	7.4
CCCOCC1CCN(C(=O)Cn2cccc(C(F)(F)F)c2=O)C1 (stereo not drawn)	-16.3

SMILES	cytotoxicity at 10 µM [%]
CCn1cc(CN(C)c2nc(C)c3ccc(S(C)(=O)=O)cc3n2)cn1	48.8
N[C@H]1CN(C(=O)c2ccccc2OCCc2ccccc2)C[C@@H]1C1CC1	-2.68
Cc1nc2c(NC(CC(C)(C)C)c3cccnc3)ncnc2o1 (stereo not drawn)	4.24
Cc1ccc(OCC2CCCN(c3nc(CO)cs3)C2)cc1 (stereo not drawn)	5.4
Cc1cc(C(=O)N2CCn3nc(C(=O)NC4CC4)cc3C2)nc(C)n1	1.15
COc1nc(C)c(C(=O)NCc2cc(N3CCOCC3)ncn2)s1	12.9
O=S1(=O)C[C@@H]2[C@H](C1)N(Cc1ncc[nH]1)CCN2CCCc1ccccc1	0.662
OCc1csc(N2CCCN(Cc3ccc(F)cc3)CC2)n1	-2.58
O=c1cnc2ccccc2n1CCCn1ccnc1	-3.85
CC(C)NS(=O)(=O)c1cc(C(=O)O)cc(-c2ccc3c(c2)OCCO3)c1	-2.34
O=C(CCn1ccnc1)N1CC[C@@H](c2ccc3ccccc3c2)[C@H](O)C1	-0.288
Nc1cc(N2CCCC(Cc3ccc(F)cc3F)(C(=O)O)C2)ncn1 (stereo not drawn)	10.6
Cc1ccc(C(=O)NC2CCN(C)CC2)cc1N(C)S(C)(=O)=O	-0.853
CCN(CC)C(=O)[C@@H]1C[C@H](n2cc(-c3ccccn3)nn2)CN1	-20.6
CN(CC1CCCN1C)c1nccc(C2CCCC2)n1 (stereo not drawn)	-12.9
O=C(N1CCC(Oc2ccncc2)CC1)C1(c2ccc(F)cc2)CC1	-7.66
Cc1cnn(CCNCc2cc(C#N)ccc2F)c1	-10.1
CNC(=O)CN1CCC(NC(=O)N(C)Cc2c(C)noc2C)CC1	2.1
CCCN1CCCC1Cn1nc(C)cc1C (stereo not drawn)	-7.72
CCN(CC1CCOC1)C(=O)c1cnc2onc(C)c2c1 (stereo not drawn)	-10.4
COc1ccccc1CC(=O)NS(=O)(=O)c1ccc(C(N)=O)cc1	-5.2
Cc1cc(NC(=O)CN2CCc3cnc(C)nc3C2)on1	-5.33

SMILES	cytotoxicity at 10 µM [%]
COc1ccc(-c2nc(CN3CCc4c(ncn4C)C3)cs2)cc1	3
Cc1cc(C(=O)NCc2ccnc(N(C)C)c2)c(C)o1	-2.43
CC1CCCCN1CCNC(=O)c1ccn(-c2ccc(F)cc2)n1 (stereo not drawn)	-1.91
CC(=O)N(Cc1noc(C)n1)C1CCN(CCOc2ccccc2)C1 (stereo not drawn)	-2.04
CCC(CN1CCCC1)n1cncc1-c1cnn(-c2ccccc2)c1 (stereo not drawn)	5.87
Cc1[nH]c2c(C)cccc2c1CC(=O)N(C)CCN(C)C	1.14
CC(=O)N1[C@H](Cn2cncn2)C[C@@H]2CN(Cc3ccccn3)CC[C@@H]21	0.732
Cc1noc(C)c1S(=O)(=O)N1CCc2nc(C3CCNCC3)ncc2C1	-22.9
CC(C)(C)C(=O)N1C[C@H](c2ccsc2)[C@H]2CN(C3CCCC3)CC[C@H]21	2.33
Cc1ccc(CNC(=O)CN2CCN(CC(O)C3CC3)CC2)cc1 (stereo not drawn)	4.91
CN(C)C(=O)[C@H]1CO[C@H]2CCN(c3ncc(F)cn3)C[C@H]2C1	7.75
CS(=O)(=O)N1CCC2(CCCN(Cc3ccccn3)C2)CC1	-121
Cc1cccc(CN2CC[C@H]3O[C@H](C(=O)Nc4cnccn4)CC[C@H]32)n1	-144
Cc1ccc(CN2CCC3(CC2)OC(C(=O)N(C)C)c2ccccc23)o1 (stereo not drawn)	4.34
O=C(c1cccnc1)N1CCC2(CC1)CC(Oc1ccccc1)CO2 (stereo not drawn)	1.65
Cc1nc(CN2CCC3(CC2)NC(=O)CC3c2ccccc2)cs1 (stereo not drawn)	4.33
c1cc(CN2CCOCC3(C2)CN(Cc2nccs2)CCO3)ccn1 (stereo not drawn)	2.14
FC1(F)CCN(Cc2ccccn2)CC12CCN(c1cnccn1)C2 (stereo not drawn)	-108
CCn1cc2[nH]c(OC)c(CNC(=O)C3CCCN(C)C3)cc-2c1=O (stereo not drawn)	11.3
COCC1N(C(=O)c2ccco2)C2CCC1(O)CC2 (stereo not drawn)	1.4
